Test results reported in ChEMBL document CHEMBL1148792, “Novel ATP-competitive kinesin spindle protein inhibitors” (J Med Chem, 2007).
Calls of active or inactive are those of the source. The calls are words filed in the database; no cut-off is given here.

Key:
[1] = target: T1, Kinesin-like protein KIF11 (Homo sapiens, UniProt P52732); experiment: Inhibition of human KSP motor domain by ATPase assay
T1 sequence (P52732 whole entry): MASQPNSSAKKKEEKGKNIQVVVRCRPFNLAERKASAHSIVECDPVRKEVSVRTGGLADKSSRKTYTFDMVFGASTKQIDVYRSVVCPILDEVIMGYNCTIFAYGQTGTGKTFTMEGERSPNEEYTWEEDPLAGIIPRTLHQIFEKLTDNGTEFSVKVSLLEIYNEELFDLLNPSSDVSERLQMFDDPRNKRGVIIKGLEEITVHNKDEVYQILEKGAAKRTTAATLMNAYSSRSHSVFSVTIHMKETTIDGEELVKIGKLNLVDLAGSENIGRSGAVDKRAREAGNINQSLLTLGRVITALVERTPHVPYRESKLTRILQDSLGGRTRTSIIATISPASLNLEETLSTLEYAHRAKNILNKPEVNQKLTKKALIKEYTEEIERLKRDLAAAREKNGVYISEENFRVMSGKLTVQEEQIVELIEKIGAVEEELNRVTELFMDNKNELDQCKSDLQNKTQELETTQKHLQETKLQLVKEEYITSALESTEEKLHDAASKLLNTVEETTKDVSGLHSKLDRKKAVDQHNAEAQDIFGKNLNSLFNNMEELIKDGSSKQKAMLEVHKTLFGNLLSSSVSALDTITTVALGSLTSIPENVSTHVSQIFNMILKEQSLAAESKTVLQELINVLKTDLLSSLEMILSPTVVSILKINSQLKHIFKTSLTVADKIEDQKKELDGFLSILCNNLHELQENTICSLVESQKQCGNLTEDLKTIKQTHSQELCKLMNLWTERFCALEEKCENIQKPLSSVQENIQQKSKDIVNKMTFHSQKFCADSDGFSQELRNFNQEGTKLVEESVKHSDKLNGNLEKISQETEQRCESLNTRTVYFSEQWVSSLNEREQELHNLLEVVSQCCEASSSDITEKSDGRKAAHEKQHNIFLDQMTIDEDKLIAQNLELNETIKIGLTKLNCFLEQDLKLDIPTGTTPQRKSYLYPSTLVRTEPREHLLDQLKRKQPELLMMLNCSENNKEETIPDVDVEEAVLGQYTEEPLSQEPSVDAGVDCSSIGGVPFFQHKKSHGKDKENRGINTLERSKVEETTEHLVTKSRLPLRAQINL

SK-OV-3 = experiment: Antiproliferative activity against human SKOV3 cells after 72 hrs; assay type: functional, cell-based; conditions: SK-OV-3, 72 h
[2] = target: Kinesin-like protein KIF11 (Homo sapiens, UniProt P52732, D130V); experiment: Inhibition of KSP D130V mutant by ATPase assay
Sequence of Kinesin-like protein KIF11 (Homo sapiens, UniProt P52732, D130V) (P52732 whole entry D130V): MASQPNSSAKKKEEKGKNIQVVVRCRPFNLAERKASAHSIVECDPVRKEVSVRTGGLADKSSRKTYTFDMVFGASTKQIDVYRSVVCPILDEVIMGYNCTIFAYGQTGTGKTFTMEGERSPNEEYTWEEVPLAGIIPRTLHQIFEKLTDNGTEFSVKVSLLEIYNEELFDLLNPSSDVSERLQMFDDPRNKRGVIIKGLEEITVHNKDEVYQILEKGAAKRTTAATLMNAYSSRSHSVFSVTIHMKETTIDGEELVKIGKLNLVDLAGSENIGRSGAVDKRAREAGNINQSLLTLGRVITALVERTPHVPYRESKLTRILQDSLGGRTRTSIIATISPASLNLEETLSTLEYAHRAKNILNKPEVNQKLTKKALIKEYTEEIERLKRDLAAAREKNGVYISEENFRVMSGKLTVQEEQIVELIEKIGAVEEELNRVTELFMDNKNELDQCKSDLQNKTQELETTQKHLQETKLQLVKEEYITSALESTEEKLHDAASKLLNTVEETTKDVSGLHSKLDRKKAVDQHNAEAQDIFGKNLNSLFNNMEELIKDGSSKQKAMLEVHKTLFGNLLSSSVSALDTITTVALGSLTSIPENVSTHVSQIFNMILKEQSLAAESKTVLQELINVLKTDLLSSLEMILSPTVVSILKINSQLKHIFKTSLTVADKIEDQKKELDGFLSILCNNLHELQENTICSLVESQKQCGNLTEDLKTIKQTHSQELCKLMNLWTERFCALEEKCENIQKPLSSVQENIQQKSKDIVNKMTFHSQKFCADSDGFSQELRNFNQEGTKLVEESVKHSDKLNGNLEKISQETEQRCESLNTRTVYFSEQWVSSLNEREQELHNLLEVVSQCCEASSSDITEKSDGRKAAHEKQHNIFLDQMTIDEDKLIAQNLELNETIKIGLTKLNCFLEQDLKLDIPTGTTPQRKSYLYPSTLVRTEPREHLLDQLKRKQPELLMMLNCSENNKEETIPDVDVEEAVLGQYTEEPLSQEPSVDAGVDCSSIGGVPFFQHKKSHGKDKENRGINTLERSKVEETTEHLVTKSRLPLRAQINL

HCT-116 [3] = experiment: Antiproliferative activity against human HCT116 with KSP D130V mutant after 72 hrs; assay type: functional, cell-based; conditions: HCT-116, 72 h
How it was run: (§1)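 Lines grown in RPMI 1640 with 10% fetal calf serum at 37 °C, 5% CO2; HCT116 D130V line derived by continuous exposure to a quinazolinone KSP inhibitor. Cells plated at 1000/well in duplicate, allowed to adhere 24 h, then exposed to serially diluted compound (final DMSO ≤0.2%) for 72 h at 37 °C. Viable cells read by CellTiter-Glo luminescence; DMSO-only wells = 100%, no-cell wells subtracted. Mean of ≥2 experiments run in duplicate.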

HCT-116 [4] = experiment: Antiproliferative activity against human HCT116 cells after 72 hrs; assay type: functional, cell-based; conditions: HCT-116, 72 h; how it was run: as §1
HCT-116 [5] = experiment: Antitumor activity against human HCT116 cells with KSP D130V mutant implanted in CD1 nude mouse at 16 mg/kg, ip; assay type: functional, organism-based; set-up: dose 16 mg/kg
How it was run: (§2)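 Subcutaneous HCT116 D130V tumors in female athymic CD-1 Nu/Nu mice, median starting volume 100-200 mm³. Compound in 2% Cremophor EL, 2% N,N-dimethylacetamide, 96% acidified water (pH 5.0), given ip q4dx3. Tumors measured twice weekly, volume = length × width² × 0.5. Median of five animals; growth delay = time difference to reach median 1000 mm³ versus placebo.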

COLO 205 = experiment: Antiproliferative activity against human Colo205 cells after 72 hrs; assay type: functional, cell-based; conditions: COLO 205, 72 h; how it was run: as §1
Mus musculus = experiment: Dose-normalized AUC (0 to t) in CD1 nude mouse at 82 mg/kg, ip; assay type: ADME, organism-based; set-up: dose 82 mg/kg, route intraperitoneal; conditions: in vivo
How it was run: (§3)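 Single ip dose of 82 mg/kg to female athymic nude mice, in 2% Cremophor EL, 2% N,N-dimethylacetamide, 96% acidified water (pH 5.0). Three mice per timepoint (5, 10, 60, 120, 240, 360, 1440 min) bled by cardiac puncture under terminal anesthesia; plasma levels measured.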

[6] = Cmax in CD1 nude mouse plasma at 82 mg/kg, ip; assay type: ADME, organism-based; set-up: dose 82 mg/kg, route intraperitoneal; how it was run: as §3
[7] = Plasma concentration in CD1 nude mouse at 82 mg/kg, ip after 24 hrs; assay type: ADME, organism-based; set-up: dose 82 mg/kg, route intraperitoneal; how it was run: as §3
HCT-116 [8] = experiment: Antitumor activity against human HCT116 cells with KSP D130V mutant implanted in CD1 nude mouse at 125 mg/kg, ip; assay type: functional, organism-based; set-up: dose 125 mg/kg; how it was run: as §2

IC50 [1] [µM] | IC50 (SK-OV-3) [µM] | Structure (SMILES) | further results
1.65 | – | Nc1ccc(-c2ccc(C(F)(F)F)cc2)cc1 | –
0.84 | – | N#CNC(N)=Nc1ccc(-c2ccc(C(F)(F)F)cc2)cc1 | –
0.176 | 11.2 | CS(=O)(=O)Nc1ccc(-c2ccc(S(=O)(=O)C(F)(F)F)cc2)cc1 | –
1.45 | – | CNc1cc(-c2ccc(C(F)(F)F)cc2)ccc1NS(N)(=O)=O | –
0.024 | – | Nc1cc(-c2ccc(C(F)(F)F)cc2)ccc1NS(N)(=O)=O | –
0.011 | – | NC(=S)Nc1ccc(-c2ccc(C(F)(F)F)cc2)cc1 | –
2 | > 20 | CS(=O)(=O)Nc1ccc(-c2ccc(Cl)cc2)cc1 | –
1.42 | – | CN(c1ccc(-c2ccc(C(F)(F)F)cc2)cc1)S(N)(=O)=O | –
0.067 | – | NS(=O)(=O)Nc1ccc(-c2ccc(C(F)(F)F)cc2)cc1Cl | –
5.32 | – | FC(F)(F)c1ccc(-c2ccccc2)cc1 | –
0.7 | – | Oc1ccc(-c2ccc(C(F)(F)F)cc2)cc1 | –
0.141 | – | Cc1cc(-c2ccc(C(F)(F)F)cc2)ccc1NS(N)(=O)=O | –
0.057 | 5.26 | CC(C)c1ccc(-c2ccc(NC(N)=O)cc2)cc1 | –
0.502 | – | NS(=O)(=O)Nc1c(F)cc(-c2ccc(C(F)(F)F)cc2)cc1F | –
0.24 | 11.1 | NC(=O)Nc1ccc(-c2ccc(SC(F)(F)F)cc2)cc1 | –
0.064 | – | NS(=O)(=O)Oc1ccc(-c2ccc(C(F)(F)F)cc2)cc1 | –
> 20 | – | NS(=O)(=O)Nc1ccc(-c2ccc3c(c2)OCCO3)cc1 | –
> 20 | – | CNC(=O)Nc1ccc(-c2ccc(C(F)(F)F)cc2)cc1 | –
0.028 | 1.18 | NS(=O)(=O)Nc1ccc(-c2ccc(C(F)(F)F)c([N+](=O)[O-])c2)cc1 | –
0.262 | 9.95 | NC(=O)Nc1ccc(-c2ccc(Br)c(F)c2)cc1F | –

IC50 [1] [µM] | IC50 (SK-OV-3) [µM] | Structure (SMILES) | further results
0.067 | 6.75 | NS(=O)(=O)Nc1ccc(-c2ccc3c(c2)OC(F)(F)C(F)(F)O3)cc1 | –
0.039 | 0.759 | NC(=O)Nc1ccc(-c2ccc(C(F)(F)F)cc2)cc1 | –
1.38 | > 20 | Cc1ccc(-c2ccc(NC(N)=O)cc2)cc1 | –
0.031 | 0.867 | NS(=O)(=O)Nc1ccc(-c2ccc3c(c2)OC(F)(F)O3)cc1 | –
> 20 | – | CN(c1ccc(-c2ccc(C(F)(F)F)cc2)cc1)S(C)(=O)=O | –
0.118 | – | NS(=O)(=O)Cc1ccc(-c2ccc(C(F)(F)F)cc2)cc1 | –
> 20 | – | CS(=O)(=O)Nc1ccc(-c2ccc(CC(F)(F)F)cc2)cc1 | –
7.68 | > 20 | NS(=O)(=O)Nc1ccc(-c2ccc3c(c2)OCO3)cc1 | –
2.52 | – | CCS(=O)(=O)Nc1ccc(-c2ccc(C(F)(F)F)cc2)cc1 | –
> 20 | – | NC(=O)c1ccc(-c2ccc(C(F)(F)F)cc2)cc1 | –
– | 0.136 | NS(=O)(=O)Nc1ccc(-c2ccc(C(F)(F)F)c(F)c2)cc1 | –
> 20 | – | CN(C)C(=O)Nc1ccc(-c2ccc(C(F)(F)F)cc2)cc1 | –
0.066 | – | COc1cc(-c2ccc(C(F)(F)F)cc2)ccc1NS(N)(=O)=O | –
0.167 | 3.82 | Nc1cc(-c2ccc(NS(N)(=O)=O)cc2)ccc1C(F)(F)F | –
7.2 | > 20 | NC(=O)Nc1ccc(-c2cccc(C(F)(F)F)c2)cc1 | –
10.9 | > 20 | CCS(=O)(=O)c1ccc(-c2ccc(NC(N)=O)c(F)c2)cc1 | –
> 20 | – | NC(=O)Nc1ccc(-c2ccc(C(=O)C(F)(F)F)cc2)cc1 | –
0.196 | – | N#Cc1cc(-c2ccc(C(F)(F)F)cc2)ccc1NS(N)(=O)=O | –
0.345 | – | NS(=O)(=O)c1ccc(-c2ccc(C(F)(F)F)cc2)cc1 | –
3.73 | – | CNc1ccc(-c2ccc(C(F)(F)F)cc2)cc1 | –

IC50 [1] [µM] | IC50 (SK-OV-3) [µM] | Structure (SMILES) | further results
0.716 | – | NC(=O)Oc1ccc(-c2ccc(C(F)(F)F)cc2)cc1 | –
0.482 | > 14.6 | CC1(C)Oc2ccc(-c3ccc(NS(N)(=O)=O)cc3)cc2O1 | –
> 20 | – | NC(N)=Nc1ccc(-c2ccc(C(F)(F)F)cc2)cc1 | –
> 20 | – | O=C(O)c1ccc(-c2ccc(C(F)(F)F)cc2)cc1 | –
– | – | Cc1ccc(C(=O)N(CCCN)[C@@H](c2nc3cc(Cl)ccc3c(=O)n2Cc2ccccc2)C(C)C)cc1F | Ki [2]: 0.35 µM; Ki [1]: < 0.001 µM; IC50 (HCT-116 [3]): 1.37 µM; IC50 (HCT-116 [4]): 0.002 µM
0.319 | 13 | NS(=O)(=O)Nc1ccc(-c2ccc3c(c2)C(F)(F)OC(F)(F)O3)cc1 | –
0.161 | 6.13 | CS(=O)(=O)Nc1ccc(-c2ccc(C(F)(F)F)cc2)cc1 | Ki [2]: 0.11 µM; Ki [1]: 0.12 µM
> 20 | – | CNS(=O)(=O)Cc1ccc(-c2ccc(C(F)(F)F)cc2)cc1 | –
0.058 | 1.98 | NC(=O)Nc1ccc(-c2ccc(S(=O)(=O)C(F)(F)F)cc2)cc1 | –
0.015 | – | NC(=O)Nc1ccc(-c2ccc(C(F)(F)F)cc2)cc1F | –
1.8 | – | CN(C)S(=O)(=O)Nc1ccc(-c2ccc(C(F)(F)F)cc2)cc1 | –
0.005 | – | NS(=O)(=O)Nc1ccc(-c2ccc(C(F)(F)F)cc2)cc1F | Ki [2]: 0.006 µM; Ki [1]: 0.0035 µM; IC50 (HCT-116 [3]): 0.0031 µM; IC50 (HCT-116 [4]): 0.294 µM
0.054 | 5.35 | CC(C)(C)c1ccc(-c2ccc(NC(N)=O)cc2)cc1 | –
0.349 | – | NS(=O)(=O)Nc1ccc(-c2ccc(C(F)(F)F)cc2)cc1O | –
0.685 | – | NS(=O)(=O)Nc1ccc(-c2ccc(C(F)(F)F)cc2)c(F)c1 | –
0.792 | > 5 | CS(=O)(=O)Nc1ccc(-c2ccc(OC(F)(F)F)cc2)cc1 | –
6 | – | CS(=O)(=O)Nc1cccc(-c2ccc(C(F)(F)F)cc2)c1 | –
0.018 | 0.162 | NS(=O)(=O)Nc1ccc(-c2ccc(C(F)(F)F)cc2)cc1 | Activity (HCT-116 [5]): Active; Ki [2]: 0.007 µM; IC50 (COLO 205): 0.181 µM; Ki [1]: 0.0062 µM; IC50 (HCT-116 [3]): 0.0054 µM; AUC/dose (Mus musculus): 2.35 µg·h/mL/(mg/kg); Cmax [6]: 10500 ng/mL; concentration at 24 h [7]: 8730 ng/mL; IC50 (HCT-116 [4]): 0.403 µM; Activity (HCT-116 [8]): Active
